Tested on: U2OS
Assay: Multiplex assay against U2OS
Type: toxicity, cell-based
Settings: human
Procedure, shortened: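 Compound was added to live cells that had been stained at seeding with Hoechst33342, BioTracker Green Microtubule Cytoskeleton Dye, MitoTracker Red and Annexin V Alexa Fluor 680, and imaging followed on a CQ1 microscope at 37°C and 5% CO2. CellPathfinder machine-learning gating divided cells into Hoechst high-intensity objects or normal cells, normal cells into healthy, pyknosed or fragmented nuclei, and pyknosed cells into mitotic or apoptotic. Tubulin, mitochondrial-mass and membrane-permeability phenotypes are per cents of healthy-nucleus cells.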

[1] = 12 h, 1 µM, compound concentration 1 uM, replicate 1
[2] = 12 h, 1 µM, compound concentration 1 uM, replicate 2
[3] = 12 h, 10 µM, compound concentration 10 uM, replicate 1
[4] = 12 h, 10 µM, compound concentration 10 uM, replicate 2
[5] = 24 h, 1 µM, compound concentration 1 uM, replicate 1
[6] = 24 h, 1 µM, compound concentration 1 uM, replicate 2
[7] = 24 h, 10 µM, compound concentration 10 uM, replicate 1
[8] = 24 h, 10 µM, compound concentration 10 uM, replicate 2
[9] = 48 h, 1 µM, compound concentration 1 uM, replicate 1
[10] = 48 h, 1 µM, compound concentration 1 uM, replicate 2
[11] = 48 h, 10 µM, compound concentration 10 uM, replicate 1
[12] = 48 h, 10 µM, compound concentration 10 uM, replicate 2

SMILES: CC(=O)Nc1cccc2c1c(Sc1ccc(Cl)cc1)c(C)n2CC(=O)O [AZD1981]
- Population Apoptotic (%) [1]: 68%
- Population Fragmented Nuclei (%) [1]: 24%
- Population Healthy Nuclei (%) [1]: 68%
- Population Hoechst High Intensity Objects (%) [1]: 3%
- Population Membrane Permeable-Phenotype (%) [1]: 3%
- Population Mitochondria Different-Phenotype (%) [1]: 0%
- Population Mitotic Cells (%) [1]: 31%
- Population Normal (%) [1]: 96%
- Population Pyknosed Nuclei (%) [1]: 6%
- Population Tubulin-Different-Phenotype (%) [1]: 2%
- Total Cell Count [1]: 253
- Population Apoptotic (%) [2]: 83%
- Population Fragmented Nuclei (%) [2]: 16%
- Population Healthy Nuclei (%) [2]: 76%
- Population Hoechst High Intensity Objects (%) [2]: 1%
- Population Membrane Permeable-Phenotype (%) [2]: 6%
- Population Mitochondria Different-Phenotype (%) [2]: 1%
- Population Mitotic Cells (%) [2]: 16%
- Population Normal (%) [2]: 98%
- Population Pyknosed Nuclei (%) [2]: 7%
- Population Tubulin-Different-Phenotype (%) [2]: 3%
- Total Cell Count [2]: 82
- Population Apoptotic (%) [3]: 83%
- Population Fragmented Nuclei (%) [3]: 25%
- Population Healthy Nuclei (%) [3]: 66%
- Population Hoechst High Intensity Objects (%) [3]: 2%
- Population Membrane Permeable-Phenotype (%) [3]: 8%
- Population Mitochondria Different-Phenotype (%) [3]: 0%
- Population Mitotic Cells (%) [3]: 16%
- Population Normal (%) [3]: 97%
- Population Pyknosed Nuclei (%) [3]: 7%
- Population Tubulin-Different-Phenotype (%) [3]: 1%
- Total Cell Count [3]: 231
- Population Apoptotic (%) [4]: 80%
- Population Fragmented Nuclei (%) [4]: 19%
- Population Healthy Nuclei (%) [4]: 76%
- Population Hoechst High Intensity Objects (%) [4]: 3%
- Population Membrane Permeable-Phenotype (%) [4]: 10%
- Population Mitochondria Different-Phenotype (%) [4]: 3%
- Population Mitotic Cells (%) [4]: 20%
- Population Normal (%) [4]: 96%
- Population Pyknosed Nuclei (%) [4]: 4%
- Population Tubulin-Different-Phenotype (%) [4]: 5%
- Total Cell Count [4]: 122
- Population Apoptotic (%) [5]: 91%
- Population Fragmented Nuclei (%) [5]: 25%
- Population Healthy Nuclei (%) [5]: 66%
- Population Hoechst High Intensity Objects (%) [5]: 2%
- Population Membrane Permeable-Phenotype (%) [5]: 5%
- Population Mitochondria Different-Phenotype (%) [5]: 1%
- Population Mitotic Cells (%) [5]: 8%
- Population Normal (%) [5]: 97%
- Population Pyknosed Nuclei (%) [5]: 8%
- Population Tubulin-Different-Phenotype (%) [5]: 3%
- Total Cell Count [5]: 289
- Population Apoptotic (%) [6]: 50%
- Population Fragmented Nuclei (%) [6]: 16%
- Population Healthy Nuclei (%) [6]: 82%
- Population Hoechst High Intensity Objects (%) [6]: 0%
- Population Membrane Permeable-Phenotype (%) [6]: 4%
- Population Mitochondria Different-Phenotype (%) [6]: 3%
- Population Mitotic Cells (%) [6]: 50%
- Population Normal (%) [6]: 100%
- Population Pyknosed Nuclei (%) [6]: 1%
- Population Tubulin-Different-Phenotype (%) [6]: 0%
- Total Cell Count [6]: 106
- Population Apoptotic (%) [7]: 88%
- Population Fragmented Nuclei (%) [7]: 23%
- Population Healthy Nuclei (%) [7]: 66%
- Population Hoechst High Intensity Objects (%) [7]: 0%
- Population Membrane Permeable-Phenotype (%) [7]: 6%
- Population Mitochondria Different-Phenotype (%) [7]: 2%
- Population Mitotic Cells (%) [7]: 11%
- Population Normal (%) [7]: 99%
- Population Pyknosed Nuclei (%) [7]: 9%
- Population Tubulin-Different-Phenotype (%) [7]: 2%
- Total Cell Count [7]: 266
- Population Apoptotic (%) [8]: 100%
- Population Fragmented Nuclei (%) [8]: 14%
- Population Healthy Nuclei (%) [8]: 77%
- Population Membrane Permeable-Phenotype (%) [8]: 3%
- Population Mitochondria Different-Phenotype (%) [8]: 4%
- Population Mitotic Cells (%) [8]: 0%
- Population Pyknosed Nuclei (%) [8]: 8%
- Population Tubulin-Different-Phenotype (%) [8]: 0%
- Total Cell Count [8]: 125
- Population Apoptotic (%) [9]: 91%
- Population Fragmented Nuclei (%) [9]: 16%
- Population Healthy Nuclei (%) [9]: 74%
- Population Hoechst High Intensity Objects (%) [9]: 1%
- Population Membrane Permeable-Phenotype (%) [9]: 6%
- Population Mitochondria Different-Phenotype (%) [9]: 2%
- Population Mitotic Cells (%) [9]: 8%
- Population Normal (%) [9]: 98%
- Population Pyknosed Nuclei (%) [9]: 9%
- Population Tubulin-Different-Phenotype (%) [9]: 4%
- Total Cell Count [9]: 375
- Population Apoptotic (%) [10]: 81%
- Population Fragmented Nuclei (%) [10]: 9%
- Population Healthy Nuclei (%) [10]: 82%
- Population Hoechst High Intensity Objects (%) [10]: 3%
- Population Mitochondria Different-Phenotype (%) [10]: 0%
- Population Mitotic Cells (%) [10]: 18%
- Population Normal (%) [10]: 96%
- Population Pyknosed Nuclei (%) [10]: 7%
- Population Tubulin-Different-Phenotype (%) [10]: 1%
- Total Cell Count [10]: 144
- Population Apoptotic (%) [11]: 100%
- Population Fragmented Nuclei (%) [11]: 18%
- Population Healthy Nuclei (%) [11]: 75%
- Population Hoechst High Intensity Objects (%) [11]: 2%
- Population Membrane Permeable-Phenotype (%) [11]: 7%
- Population Mitochondria Different-Phenotype (%) [11]: 2%
- Population Mitotic Cells (%) [11]: 0%
- Population Normal (%) [11]: 97%
- Population Pyknosed Nuclei (%) [11]: 5%
- Population Tubulin-Different-Phenotype (%) [11]: 4%
- Total Cell Count [11]: 366
- Population Apoptotic (%) [12]: 85%
- Population Fragmented Nuclei (%) [12]: 14%
- Population Healthy Nuclei (%) [12]: 73%
- Population Hoechst High Intensity Objects (%) [12]: 1%
- Population Mitochondria Different-Phenotype (%) [12]: 4%
- Population Mitotic Cells (%) [12]: 15%
- Population Normal (%) [12]: 98%
- Population Pyknosed Nuclei (%) [12]: 11%
- Total Cell Count [12]: 171

— ChEMBL document CHEMBL5058577, “EUbOPEN Chemogenomics Library 2 (Multiplex)” (2022)
